# Where a name gives a salt, the structure may show the parent alone.
# Assays:
# K562 = assay: Cytotoxicity against K562 leukemia cell line done for 72 hr at 37 degree C with compound in MTS assay; assay type: functional, cell-based, Homo sapiens
# Method in brief: (§1)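 Cells (2000–10000) seeded in RPMI-1640 for 24 h, then exponentially growing cells exposed to a range of concentrations (0.001–5 μM) for 72 h at 37 °C, 5% CO2. MTS (2 mg/mL) mixed with PMS (25 μM) added directly; after 3 h at 37 °C formazan absorbance read at 490 nm. IC50 taken from dose-response curves of percent growth versus untreated control.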
# SW-620 = assay: Cytotoxicity against SW620 colon cancer cell line done for 72 h at 37 degree C with compound in MTS assay; assay type: functional, cell-based, Homo sapiens; method in brief: as §1
Compound,"IC50 (K562; Homo sapiens, K562, 72 h) [nM]","IC50 (SW-620; Homo sapiens, SW-620, 72 h) [nM]",IC50 (SW-620; sw-620) [nM],IC50 (K562; k562) [nM]
COc1cccc2c1C(=O)c1c(O)c3c(c(O)c1C2=O)C[C@@](O)(C(C)=O)C[C@@H]3OC1CC(N)C(OC2CC(C)(OC)C(O)C(C)O2)C(C)O1 (stereo partly drawn),21,11.4,,
COc1cccc2c1C(=O)c1c(O)c3c(c(O)c1C2=O)C[C@@](O)(C(C)=O)C[C@@H]3OC1CC(N)C(OC2CC(O)C(O)C(CO)O2)C(C)O1 (stereo partly drawn),1380,> 1000,,
COc1cccc2c1C(=O)c1c(O)c3c(c(O)c1C2=O)C[C@@](O)(C(C)=O)C[C@@H]3OC1CC(N)C(OC2OC(C)C(O)C(O)C2O)C(C)O1 (stereo partly drawn),> 4000,> 1000,,
COc1cccc2c1C(=O)c1c(O)c3c(c(O)c1C2=O)C[C@@](O)(C(C)=O)C[C@@H]3OC1CC(N)C(OC2CC(N=[N+]=[N-])C(O)C(C)O2)C(C)O1 (stereo partly drawn),31.3,60.3,,
COc1cccc2c1C(=O)c1c(O)c3c(c(O)c1C2=O)C[C@@](O)(C(C)=O)C[C@@H]3OC1CC(N)C(OC2CC(OC)C(O)C(C)O2)C(C)O1 (stereo in doubt; 1),39.5,,18.2,
COc1cccc2c1C(=O)c1c(O)c3c(c(O)c1C2=O)C[C@@](O)(C(C)=O)C[C@@H]3OC1CC(N)C(OC2CC(OC)C(O)C(C)O2)C(C)O1 (stereo in doubt; 2),,,38.9,45.8
COc1cccc2c1C(=O)c1c(O)c3c(c(O)c1C2=O)C[C@@](O)(C(C)=O)C[C@@H]3OC1CC(N)C(OC2CC(C)(O)C(O)C(C)O2)C(C)O1 (stereo in doubt; 3),,,21.7,44.3
COc1cccc2c1C(=O)c1c(O)c3c(c(O)c1C2=O)C[C@@](O)(C(C)=O)C[C@@H]3OC1CC(N)C(OC2CC(C)(O)C(O)C(C)O2)C(C)O1 (stereo in doubt; 4),,,> 1000,1530
COc1cccc2c1C(=O)c1c(O)c3c(c(O)c1C2=O)C[C@@](O)(C(C)=O)C[C@@H]3O[C@H]1C[C@H](N)[C@H](O)[C@H](C)O1 [DAUNORUBICIN HYDROCHLORIDE],15.6,8.6,,
